In ChEMBL document CHEMBL1124735, “Dehydrogenase binding by tiazofurin anabolites” (J Med Chem, 1990):

Columns and labels:
[1] = test system: NC(=O)c1ccc[n+]([C@@H]2O[C@H](COP(=O)([O-])OP(=O)(O)OC[C@H]3O[C@@H](n4cnc5c(N)ncnc54)[C@H](O)[C@@H]3O)[C@@H](O)[C@H]2O)c1; assay: In vitro inhibitory activity against horse liver Alcohol dehydrogenase; details: Equus caballus
[2] = test system: NC(=O)c1ccc[n+]([C@@H]2O[C@H](COP(=O)([O-])OP(=O)(O)OC[C@H]3O[C@@H](n4cnc5c(N)ncnc54)[C@H](O)[C@@H]3O)[C@@H](O)[C@H]2O)c1; assay: In vitro inhibitory activity against bovine liver glutamate dehydrogenase (GDH)
[3] = test system: NC(=O)c1ccc[n+]([C@@H]2O[C@H](COP(=O)([O-])OP(=O)(O)OC[C@H]3O[C@@H](n4cnc5c(N)ncnc54)[C@H](O)[C@@H]3O)[C@@H](O)[C@H]2O)c1; assay: In vitro inhibitory activity against pig heart lactate dehydrogenase (LDH); details: Sus scrofa
Summary of the method: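 Pig heart enzymes (cytoplasmic MDH or LDH, from ammonium sulfate suspension) assayed in 0.05 M Tris HCl pH 9.0, with NAD as substrate; rates from NADH appearance by A340 (ε 6.22 mM⁻¹cm⁻¹) or fluorescence calibrated against NADH standards. Run at least in duplicate; kinetic constants from Lineweaver-Burk plots by linear regression.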

Sequence of L-lactate dehydrogenase B chain (Sus scrofa), P00336 (P00336 whole entry): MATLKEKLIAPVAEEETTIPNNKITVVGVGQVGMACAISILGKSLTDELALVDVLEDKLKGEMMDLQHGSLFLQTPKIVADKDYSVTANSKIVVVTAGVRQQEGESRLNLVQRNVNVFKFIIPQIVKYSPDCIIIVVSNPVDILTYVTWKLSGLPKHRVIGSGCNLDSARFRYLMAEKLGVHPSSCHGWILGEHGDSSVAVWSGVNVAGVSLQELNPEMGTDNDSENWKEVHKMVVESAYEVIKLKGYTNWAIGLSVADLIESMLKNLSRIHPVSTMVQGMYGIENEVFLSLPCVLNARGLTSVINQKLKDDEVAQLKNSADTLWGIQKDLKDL
Sequence of Glutamate dehydrogenase 1, mitochondrial (Bos taurus), P00366 (P00366 whole entry): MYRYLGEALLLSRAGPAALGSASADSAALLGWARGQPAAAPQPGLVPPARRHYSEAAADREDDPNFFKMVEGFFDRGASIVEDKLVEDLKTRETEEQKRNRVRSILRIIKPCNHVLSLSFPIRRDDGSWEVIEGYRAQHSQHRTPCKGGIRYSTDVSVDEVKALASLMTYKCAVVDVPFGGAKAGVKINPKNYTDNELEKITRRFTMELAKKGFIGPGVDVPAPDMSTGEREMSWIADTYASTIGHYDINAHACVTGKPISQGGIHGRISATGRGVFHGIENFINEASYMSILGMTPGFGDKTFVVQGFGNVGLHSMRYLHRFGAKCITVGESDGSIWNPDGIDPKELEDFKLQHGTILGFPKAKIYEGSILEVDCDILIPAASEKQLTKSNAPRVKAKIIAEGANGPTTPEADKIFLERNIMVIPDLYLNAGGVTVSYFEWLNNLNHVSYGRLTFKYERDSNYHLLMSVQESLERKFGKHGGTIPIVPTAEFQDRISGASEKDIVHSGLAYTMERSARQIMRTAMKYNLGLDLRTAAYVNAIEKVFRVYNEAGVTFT
Sequence of Alcohol dehydrogenase (Equus caballus) (P00328 whole entry, looked up): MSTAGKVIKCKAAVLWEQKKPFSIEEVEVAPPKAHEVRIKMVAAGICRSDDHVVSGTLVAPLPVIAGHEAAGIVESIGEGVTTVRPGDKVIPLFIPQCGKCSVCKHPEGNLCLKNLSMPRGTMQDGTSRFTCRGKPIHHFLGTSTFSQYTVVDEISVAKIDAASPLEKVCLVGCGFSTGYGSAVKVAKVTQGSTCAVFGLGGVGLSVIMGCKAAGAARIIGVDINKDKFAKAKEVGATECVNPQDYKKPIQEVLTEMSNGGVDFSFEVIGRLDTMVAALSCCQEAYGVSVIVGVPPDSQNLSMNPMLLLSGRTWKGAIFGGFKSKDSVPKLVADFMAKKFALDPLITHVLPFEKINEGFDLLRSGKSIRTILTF
Sequence of Alcohol dehydrogenase (Equus caballus) (P00327 whole entry, looked up): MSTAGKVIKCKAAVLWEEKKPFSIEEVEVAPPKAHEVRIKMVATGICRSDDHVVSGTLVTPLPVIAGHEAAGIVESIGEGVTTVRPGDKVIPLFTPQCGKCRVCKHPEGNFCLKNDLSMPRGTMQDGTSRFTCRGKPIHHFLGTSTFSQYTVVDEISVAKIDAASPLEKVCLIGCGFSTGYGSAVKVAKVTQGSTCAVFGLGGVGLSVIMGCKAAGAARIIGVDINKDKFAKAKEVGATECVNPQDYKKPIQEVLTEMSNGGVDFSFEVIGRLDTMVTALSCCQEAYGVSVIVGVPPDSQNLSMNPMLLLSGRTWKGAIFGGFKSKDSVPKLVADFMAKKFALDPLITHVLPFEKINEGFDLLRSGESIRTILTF

“Alcohol dehydrogenase (Equus caballus) (from UniProt P00327+P00328)” gave a Km [1] of 22.3 µM.
With “Glutamate dehydrogenase 1, mitochondrial (Bos taurus), P00366” the Km [2] was 20 µM.
“L-lactate dehydrogenase B chain (Sus scrofa), P00336” was tested, and the Km [3] was 84.4 µM.
